Active and inactive are the calls of the source.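 The calls were made as follows, unless noted: active = inhibition at or above 50% at 10 µM; inactive = inhibition below 50%.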

Test [1] is described as follows: inhibitors of TNFa-induced NFkB p65 translocation, primary screen, imaging, HUVEC, MLSMR starter and 10KST1 sets (AID 438;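 active = inhibition above 20% together with a positive visual image hit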;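 also: compound added about 3h40 before a 20 min TNFalpha stimulation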;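 as to inhibition: signal is the nuclear over cytoplasmic p65 intensity ratio per well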). Conditions: HUVEC TNFa-induced p65 nuclear translocation; cell count: measured here: nuclei count (cytotoxicity indicator), at 2.08 µM; inhibition: at 2 µM, stronger effect = higher value, 0% TNFa-plus-vehicle, 100% no-TNFa wells.
A short description of test [2]: inhibitors of mutant huntingtin aggregation, primary screen, imaging, exon1htt(103Q)mCFP cells, high-content imaging (AID 483;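 active = visual image review flags a hit and inhibition of aggregation exceeds 20%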;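 also: compound exposure lasted 3 days before fixation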;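 as to nuclei count: percent of the per-plate median nuclei count of sample wells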). Conditions: exon1htt(103Q)mCFP cell line, aggregate imaging, at 2 µM; inhibition of aggregation: stronger effect = higher value; nuclei count: measured here: cell count, toxicity.
Test [3] is described as follows: inhibitors of E-selectin induction by TNFa, primary screen, imaging, HUVEC, immunofluorescence, MLSMR starter and 10KST1 sets (AID 487;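 active = visually confirmed hit in the image check and inhibition above 20%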;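 as to inhibition: signal is fraction of cell area covered by stained E-selectin grains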;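 as to nuclei count: 100% = median nuclei count of all wells on the same plate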). The settings on record: HUVEC TNFalpha-induced E-selectin immunofluorescence imaging, at 2 µM; inhibition: stronger effect = higher value; nuclei count: measured here: cell number, toxicity.
Test [4] has as its target Voltage-gated potassium channel subunit beta-2 (Rattus norvegicus) (UniProt P62483). The test can be described thus: KvBeta enzyme negative modulators, primary screen, biochemical, NADPH fluorescence (AID 622;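 active = fluorescence slope higher than the sample average by over 3 SD, cut at about -0.22 in these data, passing the limit was not always enough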;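 also: slope of raw intensity against log time taken from 70 to 1610 s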). The settings on record: recombinant KvBeta, 4-cyanobenzaldehyde reduction, at 10 µM, stronger effect = higher value.
For test [5] the target is unchanged. Put plainly: KvBeta positive modulators, primary screen, biochemical, NADPH fluorescence (AID 623;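 active = NADPH fluorescence slope more negative than the mean of all samples by about 3 SD, 99.7% confidence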;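 also: fluorescence intensity change per second fitted from 20 to 320 s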). The settings on record: Recombinant KvBeta, NADPH fluorescence decrease slope, 10 min; at 10 µM; stronger effect = lower value.
Test [6] addresses Alpha-2C adrenergic receptor (Homo sapiens) (UniProt P18825). Put plainly: modulators of alpha2C/GIRK thallium flux, primary screen, cell-based, HEK293 alpha2C/GIRK1/2 (AID 624;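 active = fluorescence slope after compound addition differing from the mean of all screened samples at 99.7% confidence, in either direction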;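 also: slope of fluorescence ratio to pre-addition baseline per second over 15 to 24 s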). The settings on record: thallium flux BTC fluorescence, at 10 µM, actives lie on both sides.
Test [7] can be described thus: inhibitors of larval lipid processing in zebrafish, primary screen, whole organism, PED6 fluorescence, gall bladder and intestine (AID 686;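 active = a full or partial loss of lipid-probe fluorescence in the fish gall bladder, intestine or both, judged by eye; inactive = no fluorescence loss, or compound toxic to the fish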;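 also: larvae 5 to 7 days old with five fish per well; signal comes from phospholipase A2 cleavage of quenched PED6 carried via bile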). Conditions: Zebrafish larvae PED6 lipid processing, fluorescence scoring; screened at 20 µM (by protocol). In outline: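 System: live zebrafish larvae aged 5-7 days, whole organism; measure: graded gall bladder and intestinal fluorescence inhibition per well; incubation: overnight exposure; reagent: ingested quenched lipid PED6 at 100 nM; signal: By-eye fluorescence microscopy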

Test [8] in a line: inhibitors of Sendai virus-induced IRF3 signaling, primary screen, TLR/RLR signaling modifier project, cell-based, Sendai virus stimulus, luciferase, 10K MLSCN set (AID 602276).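 Also: firefly luciferase from ISG56 promoter only with Renilla not read in this screen; 0% = Sendai virus plus DMSO and 100% = medium plus DMSO without virus.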 The settings on record: HEK293 RL24 IRF3 luciferase reporter, at 10 µM, stronger effect = higher value.
Test [9] can be described thus: inhibitors of poly I:C-induced TLR3 signaling, primary screen, cell-based, poly I:C stimulus, luciferase, 10K MLSCN set (AID 602277;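 active = inhibition of the reporter signal at or above 50%; inactive = inhibition below 50%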). Conditions: HEK293-TLR3 RL24 IRF3 luciferase reporter, at 10 µM, stronger effect = higher value.

Alpha-2C adrenergic receptor (Homo sapiens), sequence (P18825 whole entry, looked up): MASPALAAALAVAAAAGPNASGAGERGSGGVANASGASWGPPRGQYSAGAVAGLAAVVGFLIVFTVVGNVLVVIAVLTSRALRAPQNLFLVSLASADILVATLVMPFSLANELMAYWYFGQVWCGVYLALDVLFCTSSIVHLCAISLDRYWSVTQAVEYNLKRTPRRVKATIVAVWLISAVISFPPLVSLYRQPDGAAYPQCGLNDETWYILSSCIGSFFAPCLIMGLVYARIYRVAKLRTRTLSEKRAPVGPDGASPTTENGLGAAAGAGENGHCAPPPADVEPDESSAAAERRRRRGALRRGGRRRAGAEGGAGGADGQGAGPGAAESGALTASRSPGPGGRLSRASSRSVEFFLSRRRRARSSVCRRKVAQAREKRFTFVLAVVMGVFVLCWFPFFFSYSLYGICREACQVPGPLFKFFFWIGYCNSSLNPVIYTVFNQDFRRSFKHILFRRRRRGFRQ
Voltage-gated potassium channel subunit beta-2 (Rattus norvegicus), sequence (P62483 whole entry, looked up): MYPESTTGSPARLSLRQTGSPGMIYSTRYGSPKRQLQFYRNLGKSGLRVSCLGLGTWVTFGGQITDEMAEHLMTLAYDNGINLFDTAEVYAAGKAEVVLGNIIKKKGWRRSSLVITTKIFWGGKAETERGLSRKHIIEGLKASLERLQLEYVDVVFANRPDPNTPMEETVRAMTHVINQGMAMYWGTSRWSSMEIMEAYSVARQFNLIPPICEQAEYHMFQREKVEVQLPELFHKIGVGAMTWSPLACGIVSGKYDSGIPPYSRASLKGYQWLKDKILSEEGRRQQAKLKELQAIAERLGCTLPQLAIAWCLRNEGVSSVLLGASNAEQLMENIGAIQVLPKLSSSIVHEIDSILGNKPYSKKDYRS

Take `c1cnc(NCCNc2ncccn2)nc1`: the cell count in [1] was 709. Further, the inhibition (usually the drop in the measured response relative to a control, in per cent) was -5% (inactive) in [1], -57.1% (inactive) in [3], 5.48% (inactive) in test [8] and 2.33% (inactive) in test [9]. The inhibition of aggregation in test [2] was 11.9% (inactive). Besides, the nuclei count was determined as 132% in test [2] and 124% in test [3]. For the same molecule, the fluorescence slope in [4] was -0.346 (inactive). For the same molecule, the NADPH fluorescence slope in [5] was -4.1e-05 (inactive). Further, the slope in [6] was 0.00555 (inactive). Besides, the molecule was called inactive in [7].
With `CC(OC(=O)CNC(=O)C12CC3CC(CC(C3)C1)C2)C(=O)Nc1ccc(N2CCOCC2)cc1` (centres undefined), in test [1], the cell count came out at 663. For the same molecule, the inhibition in test [1] was 4.1% (inactive); in test [3], -47.1% (inactive); in test [8], -2.61% (inactive); in test [9] it was -14.5% (inactive). Besides, the inhibition of aggregation in [2] was 3.3% (inactive). For the same molecule, the nuclei count in test [2] was found to be 110%; in [3], 111%. For the same molecule, in test [4], the fluorescence slope is -0.448 (inactive). The NADPH fluorescence slope in test [5] was -5.7e-05 (inactive). In addition, the slope in test [6] was 0.00563 (inactive). Moreover, the molecule was called inactive in test [7].
With `Cc1csc(NC(=O)Nc2cccc(Cl)c2)n1`, the cell count in test [1] came out at 506. Also, the inhibition in test [1] was 1.8% (inactive); in [3] it was -98.3% (inactive); in test [8] it was -37.7% (inactive); in test [9] it was -119% (inactive). Moreover, in test [2], the inhibition of aggregation is -3.3% (inactive). In addition, the nuclei count amounted to 97.5% in test [2] and 113% in test [3]. Further, in [4], the fluorescence slope is -0.373 (inactive). Moreover, the NADPH fluorescence slope in test [5] was -3.7e-05 (inactive). For the same molecule, in [6], the slope is 0.00525 (inactive). The outcome in [7] is “active; weak signal in gallbladder only”.
On to `O=C(O)CSc1ncn[nH]1`, for which the cell count in test [1] came out at 718. The inhibition in [1] was -14.4% (inactive); in test [3], -28.2% (inactive); in [8], 15.3% (inactive); in test [9] it was 12.4% (inactive). Also, in test [2], the inhibition of aggregation was 22.9% (inactive). For the same molecule, the nuclei count in test [2] amounted to 98.3%; in test [3] it was 112%. Besides, the fluorescence slope in [4] was -0.454 (inactive). Moreover, the NADPH fluorescence slope in [5] was -4.4e-05 (inactive). Also, the slope in test [6] is 0.00435 (inactive). Also, the molecule was classed as inactive in test [7].
On to `Cc1oc2c(c1C(=O)NCc1ccccc1)CCCC2`, for which the cell count in test [1] turned out to be 437. In addition, the inhibition in test [1] is 1.3% (inactive); in [3] it was 4.8% (inactive); in test [8] it was 9.63% (inactive); in test [9] it was 4.5% (inactive). Besides, the inhibition of aggregation in [2] is -13.6% (inactive). Besides, the nuclei count in test [2] turned out to be 108%; in test [3] it was 130%. Further, the fluorescence slope in test [4] was -0.464 (inactive). Further, the NADPH fluorescence slope in test [5] is -4.8e-05 (inactive). Besides, in test [6], the slope is 0.00391 (inactive). For the same molecule, in test [7], the outcome was inactive.
In the case of `CCCNC(=O)c1cc(S(=O)(=O)N2CCc3ccccc32)ccc1F`, in [1], the cell count was 503. The inhibition in test [1] is -17.2% (inactive); in test [3], -32.7% (inactive); in [8] it was 8.07% (inactive); in [9], 0.176% (inactive). The inhibition of aggregation in [2] is 14.3% (inactive). In addition, the values for the nuclei count in test [2] and in [3] were 74.6% and 104%, respectively. The fluorescence slope in test [4] was -0.412 (inactive). In [5], the NADPH fluorescence slope was -7.4e-05 (inactive). Moreover, the slope in [6] was 0.00573 (inactive). For the same molecule, the molecule was classed as inactive in test [7].
On to `CC1Oc2ccccc2N(Cc2ccccc2Cl)C1=O` (centres undefined), for which, in test [1], the cell count is 630. The inhibition in test [1] was 15.4% (inactive); in test [3], -90.8% (inactive); in test [8] it was -20.2% (inactive); in [9], -52.6% (inactive). Further, in test [2], the inhibition of aggregation was -11.1% (inactive). Besides, the nuclei count is 59.5% in [2] and 106% in test [3]. In test [4], the fluorescence slope is -0.475 (inactive). In addition, the NADPH fluorescence slope in test [5] was -5.9e-05 (inactive). In test [6], the slope was 0.00421 (inactive). Besides, the molecule was called inactive in test [7].
Take `COC(=O)c1ccccc1NC(=O)C12CCC(C)(C(=O)O1)C2(C)C` (centres undefined): the cell count in [1] worked out at 358. Besides, the inhibition in [1] is 1.7% (inactive); in [3], 29.1% (inactive); in test [8] it was 20.2% (inactive); in test [9] it was 22.6% (inactive). Further, the inhibition of aggregation in test [2] is -12.1% (inactive). Further, the figures for the nuclei count in test [2] and in test [3] were 106% and 92.7%, respectively. Moreover, the fluorescence slope in test [4] is -0.433 (inactive). In addition, in test [5], the NADPH fluorescence slope is -4.4e-05 (inactive). In test [6], the slope is 0.00406 (inactive). In addition, the call in [7] was inactive.
With `O=C(CN1CCN(Cc2ccccc2)CC1)NCC1COc2ccccc2O1` (centres undefined), the cell count in [1] came to 531. The inhibition was -6.7% (inactive) in test [1], -17.6% (inactive) in test [3], 12.2% (inactive) in test [8] and 98.2% (active) in test [9]. The inhibition of aggregation in test [2] was -7% (inactive). Besides, the nuclei count worked out at 95.7% in test [2] and 94.9% in test [3]. Further, the fluorescence slope in [4] was -0.356 (inactive). The NADPH fluorescence slope in [5] is -7.8e-05 (inactive). In [6], the slope is 0.00497 (inactive). For the same molecule, the result in [7] was inactive.
Regarding `O=C(NCc1cccnc1)c1cccc(C(F)(F)F)c1`, the cell count in test [1] is 355. For the same molecule, the inhibition in test [1] was 5.2% (inactive); in [3], 4.9% (inactive); in test [8], 11.3% (inactive); in [9], 20.1% (inactive). Moreover, the inhibition of aggregation in test [2] was 1.3% (inactive). Besides, the nuclei count in test [2] stood at 111%; in test [3], 103%. The fluorescence slope in [4] was -0.452 (inactive). Also, the NADPH fluorescence slope in test [5] is -2.9e-05 (inactive). In addition, the slope in test [6] was 0.00523 (inactive). Besides, in [7], the molecule was called inactive.
For the molecule `O=C(NCCC1=CCCCC1)C1CCN(S(=O)(=O)c2cnc[nH]2)CC1`, in [1], the cell count was found to be 472. Moreover, the inhibition in test [1] is 4.5% (inactive); in test [3], -36.1% (inactive); in test [8], 13.7% (inactive); in test [9] it was 18.8% (inactive). Moreover, in [2], the inhibition of aggregation was -8.6% (inactive). Moreover, the figures for the nuclei count in [2] and in test [3] were 93.1% and 117%, respectively. Besides, in test [4], the fluorescence slope was -0.367 (inactive). The NADPH fluorescence slope in test [5] was -4.7e-05 (inactive). Moreover, the slope in [6] is 0.0051 (inactive). Further, the result in test [7] was inactive.
In the case of `COc1cccc(N2CCN(CC(=O)c3c[nH]c4ccc(OC)cc34)CC2C)c1` (centres undefined), the cell count in [1] came to 508. Besides, the inhibition was -6.7% (inactive) in [1], -36.3% (inactive) in [3], 12.4% (inactive) in test [8] and 16% (inactive) in test [9]. The inhibition of aggregation in test [2] is 6% (inactive). For the same molecule, the nuclei count in test [2] came out at 85.4%; in test [3], 103%. In test [4], the fluorescence slope is -0.368 (inactive). Moreover, the NADPH fluorescence slope in test [5] was -3.9e-05 (inactive). For the same molecule, in [6], the slope is 0.00529 (inactive). For the same molecule, the molecule was called inactive in test [7].

The values above are taken from PubChem BioAssay.
